# Screens as filed in PubChem BioAssay.
# GalR3 antagonist = human GalR3 antagonism. O60755. HEK293 GalR3-CNG cAMP membrane potential fluorescence; galR3 body fused to GalR1 C-terminus. inhibition, % at 3 µM. 360,000 compounds, 0.44% hits. AID 651719;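 active = inhibition above the screen-wide average plus 3 SD, cut at about 13% in these data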;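 also: forskolin and galanin both at EC90 stimulate the cells; cAMP rise reported by CNG channel membrane potential dye signal; 0% = forskolin plus galanin with DMSO and 100% = forskolin alone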
# Target sequence (O60755 1-299 limits assumed): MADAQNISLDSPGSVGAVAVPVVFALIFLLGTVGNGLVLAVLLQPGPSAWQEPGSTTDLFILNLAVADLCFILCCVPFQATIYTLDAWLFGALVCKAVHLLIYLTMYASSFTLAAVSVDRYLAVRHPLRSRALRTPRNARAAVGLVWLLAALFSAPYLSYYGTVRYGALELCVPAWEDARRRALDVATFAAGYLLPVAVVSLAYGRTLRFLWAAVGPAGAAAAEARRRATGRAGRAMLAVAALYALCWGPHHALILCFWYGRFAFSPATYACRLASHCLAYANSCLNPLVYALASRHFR
# ARFGAP1 inhibitor = inhibitors of rat ARFGAP1 | Arfgap1-stimulated ARF1 GTP hydrolysis, GDP FP detection | AID 651572 | 360,000 compounds, 0.26% hits | Q62848 | inhibition, % at 16.5 µM;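 active = inhibition above a per-plate limit, mean inhibition of low control wells plus 3 SD, cut at about 25% in these data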;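 also: 0% = DMSO wells with enzyme and 100% = wells lacking Arfgap1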
# Target sequence (Q62848 1-136 limits assumed): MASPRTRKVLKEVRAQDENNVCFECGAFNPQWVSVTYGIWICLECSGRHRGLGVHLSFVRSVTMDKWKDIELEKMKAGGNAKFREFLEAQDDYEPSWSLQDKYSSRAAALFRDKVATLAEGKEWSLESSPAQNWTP
#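 material = rat Arfgap1 catalytic domain, aa 1-136 | also added = human ARF1(Δ1-17)-GTP substrate | compound dosing = one concentration, 16.5 µM, DMSO 1.26% | times = GTP hydrolysis reaction 2 h at 25 °C | measured by = FP, GDP Alexa 633 tracer displaced from anti-GDP antibody, 620/688 nm | evaluation = percent inhibition of Arfgap1-stimulated GTP hydrolysis | replication = single well per compound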
# Rin1 Abl inh = human Rin1-Abl interaction inhibition. TR-FRET Rin1/Abl binding, biochemical. inhibition, % at 7.35 µM. 360,000 compounds, 0.4% hits; in the data active = inhibition above about 5%, passing the limit was not always enough
# ASAP1 GAP inh = blocks human ASAP1-stimulated Arf1 GTP hydrolysis; Q9ULH1; GDP FP detection; inhibition, % at 16.5 µM; AID 624377; 360,000 compounds, 0.19% hits; in the data active = inhibition above about 25%;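 also: 0% = vehicle with enzyme and substrate and 100% = no enzyme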
# GalR3 conf = GalR3 (human) antagonism, confirmation; AID 652245; HEK293 GalR3 CNG cAMP biosensor, membrane potential fluorescence; galR3 fused to GalR1 carboxy tail; challenged with forskolin and galanin at EC90; inhibition, % at 3 µM; 1,600 compounds, 59% hits; shares compounds with GalR3 antagonist;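 active = inhibition above the primary screen's cutoff, the mean inhibition of all screened compounds plus 3 SD, cut at about 13% in these data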;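 also: 0% = forskolin plus galanin and 100% = forskolin alone with DMSO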
# HEK-CNG parental = parental cell agonism counter-screen for GalR3 antagonists. HEK293-CNG parental cells, cAMP membrane potential fluorescence; normalised: DMSO wells 0%, forskolin wells 100%. 1,600 compounds, 10% hits. shares compounds with GalR3 antagonist. AID 652268. activation, % at 3 µM; in the data active = activation above about 1.3%
# * = called active by the depositor; / = no result shown. The list is not random: actives were taken first. Their share in the collection is about 1.2%.
SMILES,GalR3 antagonist,ARFGAP1 inhibitor,Rin1 Abl inh,ASAP1 GAP inh,GalR3 conf,HEK-CNG parental
C=CCN=C1NC(c2ccccc2C(F)(F)F)C(C(=O)OC)=C(C)N1Cc1cccc(C(F)(F)F)c1 (stereo not given),-7.4,10.9,/,-2.5,/,/
O=C(Nc1cccc([N+](=O)[O-])c1)OCc1ccc2c(c1)OCO2,-9.8,14.0,/,14.1,/,/
O=C(NCCN1CCC(n2c(=O)[nH]c3cc(Cl)ccc32)CC1)c1ccc(F)cc1,-9.3,6.9,/,4.8,/,/
C[C@H]1CN(S(=O)(=O)C(C)(C)C)[C@@H](CCO)/C1=C\c1ccccc1,-6.3,-4.4,/,1.2,/,/
CCN(CC)S(=O)(=O)c1ccc(NC(=O)Nc2cccc(C(F)(F)F)c2)cc1,0.7,20.0,4.0,4.6,/,/
CCn1cc([N+](=O)[O-])c(C(=O)N2N=C(c3ccc(Cl)c(Cl)c3)CC2c2ccccc2O)n1 (stereo not given),14.7*,2.5,1.2,0.7,19.6*,0.2
N#Cc1cc(Cl)c(N2CCOCC2)cc1C#N,3.5,0.2,0.0,9.1,/,/
c1ccc2c(c1)nc(NCCN1CCOCC1)c1nncn12,/,5.2,3.8,16.1,8.3,0.0
O=C(/C=C/c1ccc(O)c(O)c1)O[C@@H]1C[C@](O)(C(=O)O)C[C@@H](O)[C@H]1O,-0.2,4.5,4.0,3.5,/,/
O=C(CSc1nnc(-c2n[nH]c3ccccc23)n1-c1ccccc1)Nc1cccc(Cl)c1,21.0*,6.8,-1.2,7.0,13.6*,-1.3
O=C(Nc1ccccc1C(=O)NCCCN1CCOCC1)c1ccc(F)cc1F,0.3,-0.5,-1.2,5.8,/,/
CCCCCCCNC(=O)C1(CC2CC(c3cccc(Br)c3)=NO2)CCN(C(=O)C2CCCC2)CC1 (stereo not given),-0.1,1.7,-0.4,3.7,/,/
COCCCn1c(=O)c2sccc2n2c(CCCC(=O)NCC3CCCO3)nnc12 (stereo not given),13.7*,1.9,-0.8,4.1,9.4,0.1
COCC(=O)Nc1ccc([N+](=O)[O-])cc1OC,0.3,-4.5,-0.6,-0.7,/,/
CN(C)S(=O)(=O)N1CCC(Oc2ccc(C(=O)NC3CCCCC3)cc2)CC1,10.4,-7.6,0.5,10.7,/,/
C[C@H]1CN(S(=O)(=O)C(C)(C)C)[C@H](CCO)/C1=C\CCO,-3.5,-3.0,/,-4.5,/,/
COc1ccc(NC(=O)NC2CCCc3ccccc32)c(OC)c1 (stereo not given),1.2,15.0,-0.3,3.7,/,/
CN(N=Cc1ccccc1O)C(=O)c1ccccc1N,-9.4,-3.3,/,9.5,/,/
COc1ccccc1-[n+]1c(C)cc(/C=C2\Sc3ccccc3N2C)cc1C,44.0*,2.8,-56.4,2.1,107.2*,-0.3
NC(=O)c1sc2nc3c(c(-c4ccco4)c2c1N)CCCC3,-1.8,14.9,-2.7,6.3,/,/
CN(C)S(=O)(=O)c1cccc(C(=O)Nc2ccccc2[N+](=O)[O-])c1,15.3*,17.7,1.9,-0.2,2.3,-0.1
COC(=O)C1=C[C@@H](C(=O)OC)[C@@H]2C3=C(C(=O)[C@]2(CC(C)C)NC(=O)c2ccccc2)[C@H](C)n2c(=O)n(-c4ccccc4)c(=O)n2[C@@H]3C1,13.5*,1.3,8.4,9.2,1.8,0.0
CC(C)(C)OC(=O)N1CCC(C(=O)Nc2ccc(C(=O)N3CCCC3)cc2)CC1,-6.9,-3.4,5.9,7.3,/,/
C[C@@H]1CC=C[C@H]2[C@H]1C(=O)N(Cc1ccccc1)[C@H]2c1ccc2ccccc2c1,/,-3.0,2.6,9.7,-4.9,1.2
O=C(O)CNc1ncccc1[N+](=O)[O-],16.5*,-7.1,3.6,-8.8,-0.9,0.0
CCN1/C(=C/c2ccc3cc(C)ccc3[n+]2CC)Sc2cc(C)c(C)cc21,50.7*,-2.0,-4.5,8.0,58.5*,9.7*
CC1CCN(C(=O)/C(=C\c2cccs2)NC(=O)c2ccccc2)CC1,18.7*,2.9,2.2,4.4,7.8,0.3
CCN1/C(=C/c2ccc3cc(C)ccc3[n+]2CC)Sc2ccccc21,37.7*,11.9,-68.3,11.2,44.6*,11.5*
Cc1ccc(N(C(=O)c2snc(C(N)=O)c2N)C(C(=O)NCC2CCCO2)c2ccc3ncccc3c2)cc1 (stereo not given),-1.6,-0.2,2.9,6.2,/,/
